In ChEMBL document CHEMBL1137345, “Endoperoxide derivatives from marine organisms: 1,2-dioxanes of the plakortin family as novel antimalarial agents” (J Med Chem, 2006):

Key:
Plasmodium falciparum [1] = assay: Antimalarial activity against chloroquine-resistant Plasmodium falciparum W2 by pLDH assay; assay type: functional, organism-based
In short: (§1)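 P. falciparum clones D10 (CQ-sensitive, moderately mefloquine-resistant) and W2 (CQ-resistant, mefloquine-susceptible) kept in human A+ RBCs in RPMI 1640 with 10% A+ plasma, HEPES and glutamine under 1% O2/5% CO2/94% N2. Asynchronous cultures (1-1.5% parasitemia, 1% hematocrit) exposed to serial dilutions (DMSO <1% final) for 72 h at 37 °C. Parasite LDH read at OD650. IC50 reported as mean ± SD of four experiments in triplicate.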

Plasmodium falciparum [2] = assay: Antimalarial activity against chloroquine-sensitive Plasmodium falciparum D10 by pLDH assay; assay type: functional, organism-based; in short: as §1

| SMILES | IC50 (Plasmodium falciparum [1]) [nM] | IC50 (Plasmodium falciparum [2]) [nM] |
| --- | --- | --- |
| CC/C=C/[C@H](CC)C[C@@]1(C)C[C@@H](CC)[C@@H](CCOC)OO1 | 410 | 740 |
| CC[C@H](C[C@@]1(C)C[C@@H](CC)[C@@H](CC(=O)OC)OO1)C(=O)O | 1230 | 1200 |
| CC/C=C/[C@H](CC)C[C@@]1(C)C[C@@H](CC)[C@@H](CCO)OO1 | 480 | 830 |
| CC/C=C/[C@H](CC)C[C@@]1(C)C[C@@H](CC)[C@@H](CCOC(C)=O)OO1 | 460 | 840 |
| CC[C@H](C[C@@]1(C)C[C@@H](CC)[C@@H](CC(=O)OC)OO1)C(=O)OC | 780 | 850 |
| CC[C@H](C[C@@]1(C)C[C@@H](CC)[C@@H](CC(=O)OC)OO1)[C@@H]1O[C@H]1CC | 700 | 1200 |
| CC/C=C/[C@H](CC)C[C@@]1(C)C[C@@H](CC)[C@@H](CC(=O)OC)OO1 [PLAKORTIN] | 410 | 870 |
| C[C@@H]1CC[C@H]2[C@@H](C)C(=O)O[C@@H]3O[C@@]4(C)CC[C@@H]1[C@]32OO4 [ARTEMISININ] | 9 | 13 |
| CC[C@H](C[C@@]1(C)C[C@@H](CC)[C@@H](CC(=O)OC)OO1)[C@H]1O[C@@H]1CC | 500 | 1050 |
